Assay results: ChEMBL document CHEMBL2407068, “Tropolones as lead-like natural products: the development of potent and selective histone deacetylase inhibitors” (ACS Med Chem Lett, 2013)
pKi: −log10 of the molar value.

What was measured:
[1] = molecular target: T1, Protein deacetylase HDAC6 (Homo sapiens, UniProt Q9UBN7); test: Inhibition of human recombinant HDAC6 by Michaelis-Menten equation analysis
T1 sequence (Q9UBN7 whole entry): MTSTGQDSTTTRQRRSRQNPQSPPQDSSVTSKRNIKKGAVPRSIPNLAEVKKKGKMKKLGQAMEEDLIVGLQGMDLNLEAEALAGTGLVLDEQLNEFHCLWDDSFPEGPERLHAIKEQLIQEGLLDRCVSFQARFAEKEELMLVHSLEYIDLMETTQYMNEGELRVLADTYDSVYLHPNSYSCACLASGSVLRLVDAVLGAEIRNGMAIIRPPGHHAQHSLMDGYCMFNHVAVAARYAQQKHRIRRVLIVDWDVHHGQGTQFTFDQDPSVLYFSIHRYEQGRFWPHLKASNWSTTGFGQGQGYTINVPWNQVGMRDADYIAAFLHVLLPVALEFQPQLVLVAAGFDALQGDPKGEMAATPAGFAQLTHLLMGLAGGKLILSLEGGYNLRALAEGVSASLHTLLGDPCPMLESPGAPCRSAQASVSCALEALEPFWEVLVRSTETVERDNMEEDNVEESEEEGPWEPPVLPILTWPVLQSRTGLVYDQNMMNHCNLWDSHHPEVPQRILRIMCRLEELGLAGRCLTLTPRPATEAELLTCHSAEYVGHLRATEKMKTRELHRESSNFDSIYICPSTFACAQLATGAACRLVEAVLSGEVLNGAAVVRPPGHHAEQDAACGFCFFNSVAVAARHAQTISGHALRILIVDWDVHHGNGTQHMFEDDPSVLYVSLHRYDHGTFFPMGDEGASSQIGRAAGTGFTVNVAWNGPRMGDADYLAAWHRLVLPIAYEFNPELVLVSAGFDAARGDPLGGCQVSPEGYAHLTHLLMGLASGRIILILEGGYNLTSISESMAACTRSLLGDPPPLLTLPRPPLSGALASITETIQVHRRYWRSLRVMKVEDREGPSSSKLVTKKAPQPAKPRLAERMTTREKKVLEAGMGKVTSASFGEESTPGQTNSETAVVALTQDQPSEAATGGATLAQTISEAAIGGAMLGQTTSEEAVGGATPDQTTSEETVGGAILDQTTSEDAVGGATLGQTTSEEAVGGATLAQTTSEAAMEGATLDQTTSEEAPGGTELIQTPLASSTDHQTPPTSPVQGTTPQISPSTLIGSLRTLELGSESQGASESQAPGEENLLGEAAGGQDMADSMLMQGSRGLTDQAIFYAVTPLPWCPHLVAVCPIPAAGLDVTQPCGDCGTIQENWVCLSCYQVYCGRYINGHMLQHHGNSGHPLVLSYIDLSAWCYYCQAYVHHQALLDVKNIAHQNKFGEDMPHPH

Jurkat = test: Cytotoxicity against human Jurkat cells after 72 hrs by MTS assay; type: functional
Histone deacetylase 4 = Histone deacetylase 4 (Homo sapiens, UniProt P56524); test: Inhibition of human recombinant HDAC4 by Michaelis-Menten equation analysis
Histone deacetylase 4, sequence (P56524 whole entry): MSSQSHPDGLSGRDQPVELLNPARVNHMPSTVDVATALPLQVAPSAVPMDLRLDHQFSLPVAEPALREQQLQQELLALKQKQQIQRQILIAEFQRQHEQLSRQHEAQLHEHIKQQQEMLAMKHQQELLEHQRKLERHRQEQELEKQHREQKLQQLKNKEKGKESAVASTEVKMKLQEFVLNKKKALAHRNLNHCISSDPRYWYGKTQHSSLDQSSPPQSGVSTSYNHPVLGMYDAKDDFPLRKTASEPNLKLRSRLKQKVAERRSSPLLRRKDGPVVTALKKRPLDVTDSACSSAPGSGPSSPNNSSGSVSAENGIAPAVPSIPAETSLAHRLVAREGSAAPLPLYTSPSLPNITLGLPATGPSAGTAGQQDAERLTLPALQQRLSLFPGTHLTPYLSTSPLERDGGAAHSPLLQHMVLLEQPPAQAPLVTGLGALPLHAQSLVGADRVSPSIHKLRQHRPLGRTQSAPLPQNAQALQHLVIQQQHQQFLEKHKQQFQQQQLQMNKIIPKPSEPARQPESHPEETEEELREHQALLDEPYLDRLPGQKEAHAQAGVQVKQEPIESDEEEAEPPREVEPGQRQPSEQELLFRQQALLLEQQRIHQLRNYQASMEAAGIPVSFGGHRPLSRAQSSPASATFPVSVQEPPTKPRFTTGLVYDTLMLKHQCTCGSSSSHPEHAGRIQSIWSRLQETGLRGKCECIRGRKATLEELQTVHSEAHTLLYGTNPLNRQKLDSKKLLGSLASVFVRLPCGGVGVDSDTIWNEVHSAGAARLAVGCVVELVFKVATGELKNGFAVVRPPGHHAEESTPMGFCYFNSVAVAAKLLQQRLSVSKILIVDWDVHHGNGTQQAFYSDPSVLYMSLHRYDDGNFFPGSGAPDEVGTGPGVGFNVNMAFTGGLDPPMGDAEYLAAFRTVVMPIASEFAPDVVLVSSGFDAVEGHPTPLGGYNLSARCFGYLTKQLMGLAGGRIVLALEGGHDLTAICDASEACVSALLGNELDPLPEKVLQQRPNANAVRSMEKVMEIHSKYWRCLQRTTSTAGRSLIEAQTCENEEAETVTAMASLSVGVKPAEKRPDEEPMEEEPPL

BXPC-3 = test: Cytotoxicity against human BxPC3 cells after 72 hrs by MTS assay; type: functional; settings: BXPC-3, 72 h
Histone deacetylase 5 = Histone deacetylase 5 (Homo sapiens, UniProt Q9UQL6); test: Inhibition of human recombinant HDAC5 by Michaelis-Menten equation analysis
Histone deacetylase 5, sequence (Q9UQL6 whole entry): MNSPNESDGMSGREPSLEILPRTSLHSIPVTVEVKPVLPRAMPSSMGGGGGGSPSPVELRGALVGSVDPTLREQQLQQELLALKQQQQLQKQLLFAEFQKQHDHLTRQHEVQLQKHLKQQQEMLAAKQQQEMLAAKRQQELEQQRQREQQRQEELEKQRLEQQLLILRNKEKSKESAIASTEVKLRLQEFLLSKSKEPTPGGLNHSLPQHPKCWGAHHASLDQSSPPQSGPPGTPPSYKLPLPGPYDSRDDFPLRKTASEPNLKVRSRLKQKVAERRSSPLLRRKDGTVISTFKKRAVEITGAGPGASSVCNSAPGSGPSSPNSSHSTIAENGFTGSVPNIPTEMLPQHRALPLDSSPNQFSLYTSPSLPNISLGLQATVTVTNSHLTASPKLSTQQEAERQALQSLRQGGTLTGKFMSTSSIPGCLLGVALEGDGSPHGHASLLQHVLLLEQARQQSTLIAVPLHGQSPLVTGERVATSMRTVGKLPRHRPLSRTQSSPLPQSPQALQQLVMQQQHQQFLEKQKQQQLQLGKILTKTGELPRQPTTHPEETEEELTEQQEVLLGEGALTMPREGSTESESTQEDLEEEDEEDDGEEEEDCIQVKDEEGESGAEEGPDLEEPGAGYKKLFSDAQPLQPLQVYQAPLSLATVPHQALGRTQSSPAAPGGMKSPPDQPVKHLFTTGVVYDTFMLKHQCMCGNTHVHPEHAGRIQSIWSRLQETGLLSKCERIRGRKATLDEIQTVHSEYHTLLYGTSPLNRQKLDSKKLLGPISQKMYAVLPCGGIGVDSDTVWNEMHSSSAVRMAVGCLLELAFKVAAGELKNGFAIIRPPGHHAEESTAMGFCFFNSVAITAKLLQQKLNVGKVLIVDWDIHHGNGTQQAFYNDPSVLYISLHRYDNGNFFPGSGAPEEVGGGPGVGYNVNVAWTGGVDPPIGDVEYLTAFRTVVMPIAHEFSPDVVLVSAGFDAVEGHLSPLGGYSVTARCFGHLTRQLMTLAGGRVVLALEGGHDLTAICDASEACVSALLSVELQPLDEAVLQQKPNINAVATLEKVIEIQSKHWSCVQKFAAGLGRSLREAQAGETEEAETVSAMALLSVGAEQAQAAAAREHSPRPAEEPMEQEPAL

HuT78 = test: Cytotoxicity against human HUT78 cells after 72 hrs by MTS assay; type: functional; settings: HuT78, 72 h
Histone deacetylase 1 = Histone deacetylase 1 (Homo sapiens, UniProt Q13547); test: Inhibition of human recombinant HDAC1 by Michaelis-Menten equation analysis
Histone deacetylase 1, sequence (Q13547 whole entry): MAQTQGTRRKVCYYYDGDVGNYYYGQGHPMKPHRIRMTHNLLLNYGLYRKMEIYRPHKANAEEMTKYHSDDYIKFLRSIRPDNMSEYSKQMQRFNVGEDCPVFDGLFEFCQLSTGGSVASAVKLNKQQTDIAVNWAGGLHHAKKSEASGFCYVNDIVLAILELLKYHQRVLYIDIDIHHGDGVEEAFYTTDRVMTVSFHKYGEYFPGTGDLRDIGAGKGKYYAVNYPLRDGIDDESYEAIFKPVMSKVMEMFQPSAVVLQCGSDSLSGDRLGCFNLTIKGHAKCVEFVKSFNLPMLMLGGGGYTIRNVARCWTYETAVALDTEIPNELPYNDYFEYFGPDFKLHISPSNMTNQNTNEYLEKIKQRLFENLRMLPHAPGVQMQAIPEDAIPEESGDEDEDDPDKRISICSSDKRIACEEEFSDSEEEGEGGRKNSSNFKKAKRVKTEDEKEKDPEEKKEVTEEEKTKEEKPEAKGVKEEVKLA

Liver = test: Half life in mouse liver microsomes assessed as gluconoride formation at 0.4 ug/mL by HPLC-MS analysis in presence of UDPGA; type: ADME, Microsome
How it was run: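 Mouse liver microsome incubation run for phase II conjugation, with UDPGA added. Half-life was determined, and the glucuronide conjugate was detected by mass spectrometry.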

Histone deacetylase 8 [2] = molecular target: T2, Histone deacetylase 8 (Homo sapiens, UniProt Q9BY41); test: Inhibition of human recombinant HDAC8 by Michaelis-Menten equation analysis
T2 sequence (Q9BY41 whole entry): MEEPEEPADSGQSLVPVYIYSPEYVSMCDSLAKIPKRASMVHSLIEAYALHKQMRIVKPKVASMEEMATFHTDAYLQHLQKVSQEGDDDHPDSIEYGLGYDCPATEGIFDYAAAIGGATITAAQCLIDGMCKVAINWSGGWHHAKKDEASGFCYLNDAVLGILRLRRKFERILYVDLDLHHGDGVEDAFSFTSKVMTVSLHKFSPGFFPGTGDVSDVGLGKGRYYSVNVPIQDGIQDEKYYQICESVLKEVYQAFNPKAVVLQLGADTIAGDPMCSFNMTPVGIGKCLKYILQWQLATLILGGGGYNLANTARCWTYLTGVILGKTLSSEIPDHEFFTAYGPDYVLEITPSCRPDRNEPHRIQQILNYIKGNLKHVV

[3] = Cytotoxicity against HDF after 72 hrs by MTS assay; settings: human, HDF cells
HCT-116 = test: Cytotoxicity against human HCT116 cells after 72 hrs by MTS assay; type: functional; settings: HCT-116, 72 h
Histone deacetylase 2 = Histone deacetylase 2 (Homo sapiens, UniProt Q92769); test: Inhibition of human recombinant HDAC2 by Michaelis-Menten equation analysis
Histone deacetylase 2, sequence (Q92769 whole entry): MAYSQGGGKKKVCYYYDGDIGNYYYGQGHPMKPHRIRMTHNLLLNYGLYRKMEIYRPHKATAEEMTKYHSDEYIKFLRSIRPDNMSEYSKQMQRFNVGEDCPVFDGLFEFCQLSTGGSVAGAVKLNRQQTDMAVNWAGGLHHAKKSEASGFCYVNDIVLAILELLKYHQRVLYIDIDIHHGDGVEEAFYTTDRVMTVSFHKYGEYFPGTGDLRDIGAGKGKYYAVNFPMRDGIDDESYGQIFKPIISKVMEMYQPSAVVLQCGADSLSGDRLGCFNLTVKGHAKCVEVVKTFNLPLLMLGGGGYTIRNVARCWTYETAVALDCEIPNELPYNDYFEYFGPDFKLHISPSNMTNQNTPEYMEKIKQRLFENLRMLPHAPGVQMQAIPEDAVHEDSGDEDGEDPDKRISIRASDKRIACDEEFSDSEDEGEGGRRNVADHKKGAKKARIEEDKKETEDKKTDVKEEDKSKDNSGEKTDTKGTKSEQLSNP

Homo sapiens [4] = species on record: Homo sapiens; test: Selectivity ratio of Ki for human recombinant HDAC1 to Ki for human recombinant HDAC2
Homo sapiens [5] = species on record: Homo sapiens; test: Selectivity ratio of Ki for human recombinant HDAC6 to Ki for human recombinant HDAC2
Homo sapiens [6] = species on record: Homo sapiens; test: Selectivity ratio of Ki for human recombinant HDAC4 to Ki for human recombinant HDAC2
Homo sapiens [7] = species on record: Homo sapiens; test: Selectivity ratio of Ki for human recombinant HDAC8 to Ki for human recombinant HDAC2
Homo sapiens [8] = species on record: Homo sapiens; test: Selectivity ratio of Ki for human recombinant HDAC5 to Ki for human recombinant HDAC2
[9] = Half life in mouse liver microsomes at 0.4 ug/mL by HPLC-MS analysis in presence of NADPH; type: ADME, Microsome
Histone deacetylase 8 [10] = molecular target: T2, Histone deacetylase 8; test: Competitive inhibition of human recombinant HDAC8 by Michaelis-Menten equation analysis

Structure (SMILES) | pKi [1] | GI50 (Jurkat) | pKi (Histone deacetylase 4) | GI50 (BXPC-3) | pKi (Histone deacetylase 5) | GI50 (HuT78) | pKi (Histone deacetylase 1) | t1/2 (Liver) | pKi (Histone deacetylase 8 [2]) | GI50 at 72 h [3] | GI50 (HCT-116) | pKi (Histone deacetylase 2) | Ratio Ki (Homo sapiens [4]) | Ratio Ki (Homo sapiens [5]) | Ratio Ki (Homo sapiens [6]) | Ratio Ki (Homo sapiens [7]) | Ratio Ki (Homo sapiens [8]) | half-life at 0.4 ug/mL [9] | pKi (Histone deacetylase 8 [10])
CC(C)c1cccc(=O)c(O)c1 [HINOKITIOL] | < 5.60 | 1.1 µM | < 4.70 | 19 µM | < 5.60 | 4.99 µM | < 5.60 | > 1 h | 6.75 | > 100 µM | 6.92 µM | 7.81 |  |  |  |  |  |  | 
O=c1c(O)ccccc1-c1ccc2ccccc2c1 | < 5.60 | 1.15 µM | < 4.70 | 17.1 µM | < 5.60 | 4.11 µM | < 5.60 | > 1 h | 6.73 | 93.1 µM | 32.1 µM | 9.60 | > 100 | > 100 | > 100 | > 100 | > 100 |  | 
O=C(CCCCCCC(=O)Nc1ccccc1)NO [VORINOSTAT] |  | 0.9 µM |  | 5.56 µM |  | 2.1 µM |  |  |  | 18.9 µM | 2.5 µM |  |  |  |  |  |  | 0.467 h | 
COc1cccc(C(C)C)cc1=O | < 5.60 | > 100 µM | 4.93 | > 100 µM | < 5.60 | > 100 µM | < 5.60 | > 1 h | 8.10 | > 100 µM | > 100 µM | < 5.60 |  |  |  |  |  |  | 
COc1ccc(-c2ccccc(O)c2=O)cc1 | < 5.60 | 0.62 µM | < 4.70 | 35.9 µM | < 5.60 | 2.87 µM | < 5.60 | > 1 h | 7.08 | > 100 µM | 57 µM | 9.09 | > 100 | > 100 | > 100 | > 100 | > 100 |  | 
CC(C)(C)c1cccc(O)c(=O)c1 | < 5.60 | 4.45 µM | 6.09 | 43 µM | < 5.60 | 13.1 µM | < 5.60 | > 1 h | 7.89 | > 100 µM | 62.6 µM | 9.89 | > 100 | > 100 | > 100 | > 100 | > 100 |  | 
O=c1cc(C2CCCC2)cccc1O | < 5.60 | 6.3 µM | 6.00 | 180 µM | < 5.60 | 11.4 µM | < 5.60 | > 1 h | 6.91 | > 100 µM | > 100 µM | 10.40 | > 100 | > 100 | > 100 | > 100 | > 100 |  | 
CCC(C)c1cccc(O)c(=O)c1 (centres undefined) | < 5.60 | 0.59 µM | 5.21 | 104 µM | < 5.60 | 3.25 µM | < 5.60 | > 1 h | 8.64 | > 100 µM | 26.9 µM | 9.66 |  |  |  |  |  |  | 
O=c1cc(-c2ccccc2)cccc1O | < 5.60 | 0.67 µM | 4.96 | 18.5 µM | < 5.60 | 4.14 µM | < 5.60 | > 1 h | 8.83 | > 100 µM | 53.4 µM | 10.22 |  |  |  |  |  |  | 
O=c1c(O)ccccc1-c1ccccc1 | 6.28 | 3.33 µM | < 4.70 | 29.4 µM | < 5.60 | 7.83 µM | < 5.60 | > 1 h | 8.96 | 96.5 µM | 15.2 µM | 9.59 |  |  |  |  |  | 1.55 h | 9.28
COc1ccc(OC)c(-c2ccccc(O)c2=O)c1 | < 5.60 | 0.76 µM | < 4.70 | 14.1 µM | < 5.60 | 3.05 µM | < 5.60 | > 1 h | 6.09 | > 100 µM | 46.6 µM | 9.38 | > 100 | > 100 | > 100 | > 100 | > 100 |  | 
COc1ccc(-c2cccc(O)c(=O)c2)cc1 | < 5.60 | 4.62 µM | 5.08 | 91.6 µM | < 5.60 | 8.95 µM | < 5.60 | > 1 h | 8.62 | > 100 µM | 43.7 µM | 9.92 |  |  |  |  |  |  | 
COc1ccc(OC)c(-c2cccc(O)c(=O)c2)c1 | < 5.60 | 5.89 µM | 4.95 | 34.8 µM | < 5.60 | 17.1 µM | < 5.60 | > 1 h | 6.57 | > 100 µM | > 100 µM | 9.29 | > 100 | > 100 | > 100 | > 100 | > 100 |  | 
COc1ccc(-c2ccccc(O)c2=O)c(OC)c1OC | < 5.60 | 1.86 µM | < 4.70 | 21 µM | < 5.60 | 4.74 µM | < 5.60 | > 1 h | 6.91 | > 100 µM | 35 µM | 9.64 | > 100 | > 100 | > 100 | > 100 | > 100 |  | 
